Measured values from ChEMBL document CHEMBL4020761, “Exploration of pyrrole derivatives to find an effective potassium-competitive acid blocker with moderately long-lasting suppression of gastric acid secretion” (Bioorg Med Chem, 2017).
The source made the active and inactive calls. The calls are words filed in the database; no cut-off is given here.

Columns and labels:
Rattus norvegicus [1] = assay: Inhibition of histamine-induced acid secretion in Jcl:Sprague-Dawley rat gastric at 1 mg/kg, iv pretreated for 3 mins after pylorus ligation followed by histamine.2HCl treatment measured after 3 hrs by titration method relative to control; format: functional
Outline: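 Anesthetized rats dosed iv at 1 mg/kg. Total acid output over 3 h after histamine injection compared with vehicle-treated rats.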

[2] = Drug uptake in Sprague-Dawley rat stomach at 0.2 mg/kg, iv administered as cassette dose after 10 mins by LC-MS/MS analysis; format: ADME, organism-based; details: read-out: Drug uptake
Outline: (§1)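 Fasted male Sprague-Dawley rats given compounds iv by cassette dosing at 0.2 mg/kg (as free base). Plasma and stomach sampled at 10 min, 1, 4 and 24 h. Plasma and 20% stomach homogenate in saline deproteinized with acetonitrile containing internal standard, then LC/MS/MS. AUC calculated for plasma and stomach. Values are averages of three rats.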

CYP3A4 = CYP3A4 (Homo sapiens, UniProt P08684); assay: Inhibition of CYP3A4 (unknown origin) expressed in insect cells at 10 uM using testosterone as substrate after 15 mins by HPLC analysis relative to control; format: ADME; details: recombinant CYP3A4 expressed in insect cells, probe testosterone
Chain of CYP3A4 (P08684 whole entry): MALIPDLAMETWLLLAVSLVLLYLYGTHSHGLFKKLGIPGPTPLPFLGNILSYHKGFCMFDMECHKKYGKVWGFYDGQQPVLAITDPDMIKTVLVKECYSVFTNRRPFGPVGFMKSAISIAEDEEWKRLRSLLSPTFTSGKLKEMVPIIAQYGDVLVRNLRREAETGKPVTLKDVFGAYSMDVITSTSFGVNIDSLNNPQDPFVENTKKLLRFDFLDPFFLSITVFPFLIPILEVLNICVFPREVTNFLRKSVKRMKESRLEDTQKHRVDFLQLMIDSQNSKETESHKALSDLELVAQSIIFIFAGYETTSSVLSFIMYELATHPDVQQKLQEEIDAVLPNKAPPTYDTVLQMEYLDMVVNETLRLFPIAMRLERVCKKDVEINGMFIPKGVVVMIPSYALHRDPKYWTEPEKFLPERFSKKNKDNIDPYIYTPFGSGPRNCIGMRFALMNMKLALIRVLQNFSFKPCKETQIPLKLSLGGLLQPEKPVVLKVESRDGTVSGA
Outline: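 Testosterone substrate at 100 μmol/L with 10 nmol/L insect-cell-expressed CYP3A4 and 10 μmol/L test compound, incubated 15 min at 37 °C. 6β-hydroxytestosterone quantified by HPLC with UV detection.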

[3] = Lipophilicity, log D of the compound at pH 7.4 by HPLC analysis; format: physicochemical; details: buffer
Outline: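 At pH 7.4, log D derived from HPLC retention time relative to standard compounds.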

Stomach = assay: AUC in Sprague-Dawley rat stomach at 0.2 mg/kg, iv administered as cassette dose by LC-MS/MS analysis; format: ADME, organism-based; details: in vivo; outline: as §1
[4] = AUC in Sprague-Dawley rat plasma at 0.2 mg/kg, iv administered as cassette dose by LC-MS/MS analysis; format: ADME, organism-based; outline: as §1
[5] = Inhibition of H+/K+-ATPase in porcine stomach gastric mucosal microsomes assessed as reduction in inorganic phosphate production using ATP as substrate preincubated for 30 mins followed by ATP addition in presence of KCl at pH 6.5 by malachite green reagent based colorimetric assay; design: species or system Sus scrofa
[6] = Cytotoxicity against human HepG2 cells assessed as cellular ATP level at 100 uM after 1 day by ATPLite assay relative to control; format: cell-based; details: read-out: Activity
[7] = Plasma concentration in Sprague-Dawley rat at 0.2 mg/kg, iv administered as cassette dose after 4 hrs by LC-MS/MS analysis; format: ADME, organism-based; outline: as §1
[8] = Plasma concentration in Sprague-Dawley rat at 0.2 mg/kg, iv administered as cassette dose after 1 hr by LC-MS/MS analysis; format: ADME, organism-based; outline: as §1
[9] = Drug uptake in Sprague-Dawley rat stomach at 0.2 mg/kg, iv administered as cassette dose after 4 hrs by LC-MS/MS analysis; format: ADME, organism-based; details: read-out: Drug uptake; outline: as §1
[10] = Drug uptake in Sprague-Dawley rat stomach at 0.2 mg/kg, iv administered as cassette dose after 1 hr by LC-MS/MS analysis; format: ADME, organism-based; details: read-out: Drug uptake; outline: as §1
[11] = Plasma concentration in Sprague-Dawley rat at 0.2 mg/kg, iv administered as cassette dose after 10 mins by LC-MS/MS analysis; format: ADME, organism-based; outline: as §1
hERG (KCNH2) = hERG (KCNH2) (Homo sapiens, UniProt Q12809); assay: Inhibition of human ERG expressed in HEK cells at 10 uM at -75 mV holding potential by Whole-cell voltage clamp assay relative to control; format: cell-based; details: HEK cells expressing human ERG
Chain of hERG (KCNH2) (Q12809 whole entry): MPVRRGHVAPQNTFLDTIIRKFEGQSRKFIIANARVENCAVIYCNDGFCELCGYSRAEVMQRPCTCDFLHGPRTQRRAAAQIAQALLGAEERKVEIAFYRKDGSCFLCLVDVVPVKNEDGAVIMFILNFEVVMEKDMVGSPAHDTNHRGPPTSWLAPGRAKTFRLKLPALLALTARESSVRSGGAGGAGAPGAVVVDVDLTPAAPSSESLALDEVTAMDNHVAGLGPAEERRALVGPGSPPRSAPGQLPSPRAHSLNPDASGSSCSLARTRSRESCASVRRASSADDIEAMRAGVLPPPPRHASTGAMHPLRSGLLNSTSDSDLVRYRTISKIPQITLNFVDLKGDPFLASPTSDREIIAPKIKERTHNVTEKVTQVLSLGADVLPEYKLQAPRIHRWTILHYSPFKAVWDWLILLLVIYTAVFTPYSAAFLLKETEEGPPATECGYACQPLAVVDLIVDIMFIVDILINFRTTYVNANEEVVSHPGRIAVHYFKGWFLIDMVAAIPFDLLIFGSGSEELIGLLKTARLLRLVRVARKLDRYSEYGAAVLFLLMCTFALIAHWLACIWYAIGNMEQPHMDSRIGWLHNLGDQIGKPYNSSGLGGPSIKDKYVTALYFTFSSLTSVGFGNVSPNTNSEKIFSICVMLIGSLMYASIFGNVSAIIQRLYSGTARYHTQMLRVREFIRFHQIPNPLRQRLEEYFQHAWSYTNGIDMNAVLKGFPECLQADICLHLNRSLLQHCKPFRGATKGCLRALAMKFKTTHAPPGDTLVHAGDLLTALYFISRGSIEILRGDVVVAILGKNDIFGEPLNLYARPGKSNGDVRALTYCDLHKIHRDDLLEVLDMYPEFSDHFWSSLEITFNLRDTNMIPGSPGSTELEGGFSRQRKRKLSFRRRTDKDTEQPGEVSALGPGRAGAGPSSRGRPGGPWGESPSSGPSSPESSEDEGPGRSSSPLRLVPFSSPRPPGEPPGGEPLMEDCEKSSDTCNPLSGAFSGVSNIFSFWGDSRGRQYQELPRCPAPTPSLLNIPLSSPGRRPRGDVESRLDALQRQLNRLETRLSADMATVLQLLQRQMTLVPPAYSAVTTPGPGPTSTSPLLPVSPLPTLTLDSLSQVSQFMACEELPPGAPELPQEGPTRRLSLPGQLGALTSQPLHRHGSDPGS

Canis familiaris [12] = assay: Inhibition of histamine-induced acid secretion in dog heidenhain pouch at 1 mg/kg, po treated 1 day after and 1 to 48 hrs before histamine.2HCl treatment measured 30 mins post histamine challenge by titration method; format: functional, organism-based; details: Canis lupus familiaris
Rattus norvegicus [13] = assay: Inhibition of histamine-induced acid secretion in Jcl:Sprague-Dawley rat assessed as pH of gastric perfusate at 1 mg/kg, iv pretreated for 3 mins after pylorus ligation followed by histamine.2HCl treatment measured after 3 hrs by glass electrode method (reference value: 2); format: functional
[14] = Drug uptake in Sprague-Dawley rat stomach at 0.2 mg/kg, iv administered as cassette dose after 24 hrs by LC-MS/MS analysis; format: ADME, organism-based; details: read-out: Drug uptake; outline: as §1
Rattus norvegicus [15] = assay: Inhibition of histamine-induced acid secretion in Jcl:Sprague-Dawley rat assessed as increase in pH of gastric perfusate at 1 mg/kg, iv pretreated for 3 mins after pylorus ligation followed by histamine.2HCl treatment measured after 180 to 300 mins by glass electrode method; format: functional, organism-based
Rattus norvegicus [16] = assay: Inhibition of histamine-induced acid secretion in Jcl:Sprague-Dawley rat assessed as increase in pH of gastric perfusate at 1 mg/kg, iv pretreated for 3 mins after pylorus ligation followed by histamine.2HCl treatment measured after 3 hrs by glass electrode method; format: functional, organism-based
[17] = Inhibition of CYP450 (unknown origin); format: ADME; details: human
Rattus norvegicus [18] = assay: Inhibition of histamine-induced acid secretion in po dosed rat assessed as increase in pH of gastric perfusate pretreated for 1 hr followed by pylorus ligation and histamine.2HCl treatment measured after 3 hrs by glass electrode method; format: functional, organism-based
[19] = Stability of the compound under acidic condition; format: physicochemical
Canis familiaris [20] = assay: Inhibition of histamine-induced acid secretion in dog heidenhain pouch at 1 mg/kg, po treated 1 day after and 1 to 48 hrs before histamine.2HCl treatment measured up to 24 hrs post dose by titration method; format: functional, organism-based; details: Canis lupus familiaris
Outline: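 Heidenhain pouch dogs dosed orally at 1 mg/kg, with histamine-stimulated acid secretion followed over time, up to 24 h after dosing. Mean ± SE from three or four dogs.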

[21] = Dissociation constant, pKa of the compound; format: physicochemical
Outline: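 pH-metric titration across pH 2–12 with an Ag/AgCl pH electrode.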

Structure (SMILES)	inhibition in vivo at 1 mg/kg (Rattus norvegicus [1]) [%]	concentration at 10 min [2] [ng/g]	inhibition at 0.25 h, 10 µM (CYP3A4) [%]	logD [3]	AUC (Stomach) [ng·h/g]	AUC [4] [µg·h/mL]	IC50 [5] [µM]	viability at 24 h, 100 µM [6] [%]	concentration at 1 h [8] [µg/mL]	concentration at 4 h [9] [ng/g]	concentration at 1 h [10] [ng/g]	concentration at 10 min [11] [µg/mL]	inhibition at 10 µM (hERG (KCNH2)) [%]	inhibition (Canis familiaris [12])	pH (Rattus norvegicus [13])	concentration at 24 h [14] [ng/g]	inhibition (Rattus norvegicus [15])	other results
CNCc1cn(S(=O)(=O)c2cccnc2C)c(-c2cccnc2F)c1F	92	507	30.1	0.48	4806	0.032	0.21	97.4	0.008	300	577	0.0253	14.8					concentration at 4 h [7]: 0.0003 µg/mL
CNCc1cn(S(=O)(=O)c2ccccn2)c(-c2cccnc2F)c1F	95	617	7.7	0.44	5757	0.033	0.097	94.8	0.0079	337	809	0.036	9	Active	5	2.1	inactive	
CNCc1cn(S(=O)(=O)c2ccc(C)nc2)c(-c2cccnc2F)c1F	97	672	-1.2	0.62	18284	0.041	0.18	76.7	0.0108	1180	1120	0.0401	24.8			219	inactive	inhibition (Rattus norvegicus [16]): Active
CNCc1cn(S(=O)(=O)c2cc(C)ccn2)c(-c2cccnc2F)c1F	92	947	4.3	0.48	10378	0.035	0.073	85.5	0.0081	682	927	0.0394	45.1	Active	6	28.9	inactive	inhibition (INH) [17]: Not Active; inhibition (Rattus norvegicus [18]): Dose-dependent effect; Stability [19]: Stable; inhibition (Canis familiaris [20]): Active; pKa [21]: 8.73
